The list is not random: actives were taken first. Their share in the collection is about 2.4%.
HSV augment: increases HSV replication in cells; HSV replication augmentation in cells, fold increase; maximum fold increase; 220,000 compounds, 0.005% hits; in the data active = maximum fold increase above about 1.5; tested in PC3 cells
Insulin prom inh: TRM-6 insulin promoter activity inhibition. 130,000 compounds, 0.9% hits. inhibition, % at 2 µM. TRM-6 cells (human fetal islet line), insulin promoter-eGFP reporter, imaging; reporter expression induced with tamoxifen. AID 1273;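 active = inhibition above the mean plus 3 SD, with well images judged a real hit on visual review, cut at about 60% in these data, passing the limit was not always enough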
MT stabilize HCS: microtubule stabilization, imaging screen | HeLa tubulin immunostaining HCS, 24 h; share of cells brighter than vehicle mean+2SD | % tubulin-high responders, % at 10 µM | 200,000 compounds, 0.83% hits;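 active = plate Z-score above 3 for both tubulin-high and condensed-nucleus cell shares, with cell loss under 80%, at 10 µM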;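 note: anti alpha tubulin signal scored within the nucleus-defined area of each cell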
ROMK primary: modulates human ROMK potassium channel activity; Tet-inducible ROMK, thallium flux fluorescence; actives lie on both sides; B-score at 10 µM; 130,000 compounds, 2% hits;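 active = signal ratio slope over the read window, or its plate-corrected B-score, at least 3 SD from the plate mean, either direction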;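 note: B-score of the F/F0 ratio slope over 7 to 12 s after thallium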
Target sequence (P48048 whole entry, looked up): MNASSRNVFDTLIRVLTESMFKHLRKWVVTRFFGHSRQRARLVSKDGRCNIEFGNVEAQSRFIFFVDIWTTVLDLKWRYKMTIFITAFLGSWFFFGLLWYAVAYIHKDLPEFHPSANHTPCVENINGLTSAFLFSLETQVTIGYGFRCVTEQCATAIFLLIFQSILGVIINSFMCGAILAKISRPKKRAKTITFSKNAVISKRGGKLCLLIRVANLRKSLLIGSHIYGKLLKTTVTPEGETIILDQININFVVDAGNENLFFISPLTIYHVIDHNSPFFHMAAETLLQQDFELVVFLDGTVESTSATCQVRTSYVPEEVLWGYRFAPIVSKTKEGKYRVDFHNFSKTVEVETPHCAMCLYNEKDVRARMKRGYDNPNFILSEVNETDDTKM
b-catenin transl: alters nuclear translocation of beta-catenin in HeLa cells | 190,000 compounds, 0.3% hits | nuclear translocation activity, % at 5 µM | immunofluorescence imaging;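 active = nuclear translocation activity above 50% at 5 µM, with a well cell count of 50 or more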;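 note: per-cell ratio of nuclear to cytoplasmic median beta-catenin stain intensity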
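Signal – beta-catenin immunofluorescence imaging with DAPI · Test system – human HeLa cell line · Dosing – 5 µM primary single dose, 0.1% DMSO, 0.02–20 µM confirmation series · Measure – % activation, nuclear-to-cytoplasmic median beta-catenin signal ratio per cell · Incubation – 24 h compound exposure at 37°C, 5% CO2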
ROMK hit retest: retested hit modulating human ROMK potassium channel | shares compounds with ROMK primary | 3,000 compounds, 54% hits | ROMK thallium flux, fluorescence ratio; active compounds read low | normalized thallium flux (F/F0 slope) at 10 µM;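 active = Flux at 10 µM at least 3 SD below or above vehicle control mean in one or both replicates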
Numbers stand for hits.

How did O=S(=O)(Nc1ccc2c(c1)nc1n2CCN(Cc2ccccc2)C1)c1ccccc1 do in these assays?
HSV augment: inactive; Insulin prom inh: inactive; MT stabilize HCS: inactive; ROMK primary: inactive; b-catenin transl: inactive

What do the screens show for `Cc1nn(-c2ccccc2)c(N2CCCC2)c1/C=C1\N=C(c2ccc(F)cc2)OC1=O`?
HSV augment: inactive; Insulin prom inh: inactive; MT stabilize HCS: inactive; ROMK primary: -1.5; b-catenin transl: inactive; ROMK hit retest: 0.066

Results for Clc1ccc(CN2CCC(c3nc4ccc(Cl)cc4[nH]3)CC2)cc1 ?
Insulin prom inh: inactive; MT stabilize HCS: inactive; b-catenin transl: inactive; ROMK hit retest: 0.063

How did COc1ccc(-n2nnnc2SCC(=O)NCc2ccco2)cc1OC do in these assays?
HSV augment: inactive; MT stabilize HCS: inactive; b-catenin transl: inactive; ROMK hit retest: inactive

How did Cc1ccc(S(=O)(=O)N(C)c2ccccc2C(=O)Nc2ccc3c(c2)OCCO3)cc1 do in these assays?
HSV augment: inactive; b-catenin transl: inactive

What do the screens show for `Cc1ccc(N2CCN(C(=O)N3CCCC3)CC2)cc1Cl`?
HSV augment: inactive; Insulin prom inh: inactive; MT stabilize HCS: inactive; ROMK primary: inactive; b-catenin transl: inactive

Results for CC1CCC(N(CCCN)Cc2ccco2)CC1C (stereo unspecified) ?
HSV augment: inactive; MT stabilize HCS: inactive; ROMK primary: inactive; b-catenin transl: inactive

What do the screens show for `CO/N=C/NC(=O)C1=NOC(CNc2ncc(C(F)(F)F)cc2Cl)C1` (stereo unspecified)?
HSV augment: inactive; MT stabilize HCS: inactive; ROMK primary: inactive; b-catenin transl: inactive

What do the screens show for `Cc1ccc(-n2c(Cl)c(Cl)nc(Cl)c2=O)cc1`?
HSV augment: inactive; Insulin prom inh: inactive; MT stabilize HCS: inactive; ROMK primary: -4.7; b-catenin transl: inactive; ROMK hit retest: 0.047

Results for Cc1cccc(C)c1NC(=O)COC(=O)c1cccnc1 ?
HSV augment: inactive; MT stabilize HCS: inactive; ROMK primary: inactive; b-catenin transl: inactive

What do the screens show for `CC(C)NC(=O)/C(C#N)=C/c1ccc(N(C)C)o1`?
HSV augment: inconclusive; ROMK primary: -7.4; b-catenin transl: inactive; ROMK hit retest: 0.047

How did NC(=S)Nc1cccc2[nH]ccc12 do in these assays?
HSV augment: inactive; MT stabilize HCS: inactive; ROMK primary: inactive; b-catenin transl: inactive

How did O=S(=O)(c1ccc(Cl)s1)N1CCN(Cc2ccccc2)CC1 do in these assays?
HSV augment: inactive; Insulin prom inh: inactive; MT stabilize HCS: inactive; ROMK primary: inactive; b-catenin transl: inactive

How did COc1ccccc1/C=C/C(=O)Nc1cccc(C(C)=O)c1 do in these assays?
HSV augment: inactive; Insulin prom inh: inactive; MT stabilize HCS: inactive; ROMK primary: inactive; b-catenin transl: inactive

Results for Cc1ccc(NC(=O)C(=O)NCc2ccncc2)cc1 ?
HSV augment: inactive; Insulin prom inh: inactive; MT stabilize HCS: inactive; ROMK primary: inactive; b-catenin transl: inactive

What do the screens show for `CCCCn1c(=O)c(CC(C)=O)nc2ccccc21`?
HSV augment: inactive; Insulin prom inh: inactive; MT stabilize HCS: inactive; ROMK primary: inactive

How did Cc1c(C(=O)O)cccc1-c1ccc(/C=N/Nc2ccc(Br)cc2)o1 do in these assays?
HSV augment: inactive; Insulin prom inh: inactive; MT stabilize HCS: inactive; ROMK primary: 1.7; b-catenin transl: inactive; ROMK hit retest: 0.1

How did OC(CNCC1(N2CCCCC2)CCCCC1)COc1ccc(Cl)cc1Cl (stereo unspecified) do in these assays?
HSV augment: inactive; MT stabilize HCS: inactive; ROMK primary: -3.9; b-catenin transl: inactive; ROMK hit retest: 0.053

Results for CCN(CC)C(=O)CSC(=Nc1ccccc1F)NC#N ?
HSV augment: inactive; MT stabilize HCS: inactive; ROMK primary: inactive; b-catenin transl: inactive

What do the screens show for `Cc1ccc(C(C)C)c(OCC(O)CN2CCN(CCO)CC2)c1` (stereo unspecified)?
HSV augment: inactive; Insulin prom inh: inactive; MT stabilize HCS: inactive; b-catenin transl: inactive

What do the screens show for `CCOC(=O)C(=Cc1cc(=O)c(OC)co1)C(=O)OCC`?
HSV augment: inactive; Insulin prom inh: inactive; MT stabilize HCS: 25; ROMK primary: -4.1; b-catenin transl: inactive; ROMK hit retest: 0.048

How did Cc1ccc2cc(CN(Cc3ccc4c(c3)OCO4)Cc3nnnn3Cc3ccco3)c(=O)[nH]c2c1C do in these assays?
HSV augment: inactive; Insulin prom inh: inactive; MT stabilize HCS: inactive; ROMK primary: -4.2; b-catenin transl: inactive; ROMK hit retest: inconclusive

Results for C=CCNc1ncnc2sc(SC)nc12 ?
HSV augment: inactive; b-catenin transl: inactive

Results for Cc1cc(/C=N/NC(N)=S)c(C)n1-c1ccc(Cl)cc1 ?
HSV augment: inactive; Insulin prom inh: inactive; MT stabilize HCS: inactive; ROMK primary: 1.7; b-catenin transl: inactive; ROMK hit retest: inactive

How did COc1ccccc1-n1c(SCC(=O)N2CCc3ccccc32)nc2c(c1=O)SCC2 do in these assays?
HSV augment: inactive; MT stabilize HCS: inactive; b-catenin transl: inactive; ROMK hit retest: 0.0576

Results for COc1ccc2c(Cl)c(C(=O)N/N=C/c3ccc4c(c3)OCO4)sc2c1 ?
HSV augment: inactive; MT stabilize HCS: inactive; ROMK primary: inactive; b-catenin transl: inactive

How did CCN(CC)c1ccc2cc(C#N)c(=O)oc2c1 do in these assays?
HSV augment: inconclusive; Insulin prom inh: inactive; MT stabilize HCS: inactive; b-catenin transl: inactive; ROMK hit retest: 0.046

How did C[n+]1c2n(c3ccccc31)N=C(c1cc(C(C)(C)C)c(O)c(C(C)(C)C)c1)CS2 do in these assays?
HSV augment: inactive; Insulin prom inh: inactive; MT stabilize HCS: inactive; ROMK primary: -5.5; b-catenin transl: inactive; ROMK hit retest: 0.039

How did CCOC(=O)C1=C(O)C(=O)N(c2ccc(S(N)(=O)=O)cc2)C1c1ccccc1 (stereo unspecified) do in these assays?
HSV augment: inactive; Insulin prom inh: inactive; MT stabilize HCS: inactive; b-catenin transl: inactive; ROMK hit retest: inactive

What do the screens show for `COc1ccc(Nc2nc(N3CCCCC3)c3ccccc3n2)cc1`?
HSV augment: inactive; Insulin prom inh: inactive; MT stabilize HCS: inactive; b-catenin transl: inactive

Results for O=c1[nH]c(NCCCO)nc2c1C1(CCCC1)Cc1ccccc1-2 ?
HSV augment: inactive; Insulin prom inh: inactive; MT stabilize HCS: inactive; ROMK primary: -3.4; b-catenin transl: inactive; ROMK hit retest: 0.057

How did N#C/C(=C/c1ccc(F)cc1)C(N)=S do in these assays?
HSV augment: inactive; MT stabilize HCS: inactive; ROMK primary: -3.1; b-catenin transl: inactive; ROMK hit retest: 0.051

What do the screens show for `CCOC(=O)COc1c(Br)cc(/C=C2\SC(=O)N(CC(=O)N3CCCC3)C2=O)cc1OC`?
Insulin prom inh: inactive; MT stabilize HCS: inactive; ROMK primary: -4.7; ROMK hit retest: 0.057

What do the screens show for `CC(C)c1ccc(NC(=O)Cn2cccc2C2=NC(c3ccccc3)CO2)cc1` (stereo unspecified)?
HSV augment: inactive; Insulin prom inh: inactive; MT stabilize HCS: inactive; ROMK primary: inactive; b-catenin transl: inactive
